Source: ChEMBL document CHEMBL4680253, “Hybrids of MEK inhibitor and NO donor as multitarget antitumor drugs” (Eur J Med Chem, 2020)
Activity calls are given as the source filed them. No cut-off for these calls is given here.

How the values were obtained:
MDA-MB-231 [1] = assay: Induction of apoptosis in human MDA-MB-231 cells assessed as late apoptotic cells at 10 uM incubated for 24 hrs by AnnexinV-FITC and propidium iodide staining based flow cytometry (reference value: 3.54%); type: functional
[2] = Antiproliferative activity against human A375 cells harboring BRAF V600E mutant assessed as inhibition of cell viability after 96 hrs by Celltiter-Glo assay; type: functional, cell-based, A375/R; settings: A-375, 96 h
MDA-MB-231 [3] = assay: Antiproliferative activity against human MDA-MB-231 cells harboring KRAS G13D/BRAF G464V mutant assessed as inhibition of cell viability after 96 hrs by Celltiter-Glo assay; type: functional, cell-based; settings: MDA-MB-231, 96 h
HCT-116 = assay: Antiproliferative activity against human HCT116 cells harboring KRAS G13D mutant assessed as inhibition of cell viability after 96 hrs by Celltiter-Glo assay; type: functional, cell-based; settings: HCT-116, 96 h
A549 = assay: Antiproliferative activity against human A549 cells harboring KRAS G12S mutant assessed as inhibition of cell viability after 96 hrs by Celltiter-Glo assay; type: functional, cell-based; settings: A549, 96 h
HL-60 = assay: Antiproliferative activity against human HL60 cells harboring NRAS […] mutant assessed as inhibition of cell viability after 96 hrs by Celltiter-Glo assay; type: functional, cell-based; settings: HL-60, 96 h
[4] = target: T1, Dual specificity mitogen-activated protein kinase kinase; MEK1/2 (Homo sapiens) (UniProt P36507+Q02750); assay: Inhibition of MEK in human A549 cells assessed as reduction in MEK phosphorylation at 10 uM incubated for 2 hrs by Western blot analysis; type: cell-based
Outline: (§1)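 A549 cells in RPMI-1640 with 10% FBS, treated 2 h. Cells lysed in RIPA with protease/phosphatase inhibitors on ice for 20 min. Equal protein run on 4-20% SDS-PAGE and blotted to PVDF. Membranes blocked in 5% milk, then probed overnight at 4 °C with rabbit mAbs to pMEK, MEK, pERK and ERK, followed by HRP secondary. GAPDH used as loading control.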

[5] = target: T1, Dual specificity mitogen-activated protein kinase kinase; MEK1/2 (Homo sapiens); assay: Inhibition of MEK in human A549 cells assessed as reduction in ERK phosphorylation at 1 uM incubated for 2 hrs by Western blot analysis; type: cell-based; outline: as §1
Vero = assay: Cytotoxicity against African green monkey Vero cells assessed as reduction in cell viability after 96 hrs by Celltiter-Glo assay; type: cell-based; settings: Chlorocebus sabaeus
Outline: (§2)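 Cells kept at 37 °C in humidified 5% CO2 with 10% FBS; Vero in DMEM, HL7702 in RPMI-1640. Compounds added to plated cells and incubated 96 h at 37 °C. Viability read by CellTiter-Glo reagent added directly to the wells. IC50 fitted from the readings.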

L02 = assay: Cytotoxicity against human HL7702 cells assessed as reduction in cell viability after 96 hrs by Celltiter-Glo assay; type: cell-based; settings: L02, 96 h; outline: as §2
MDA-MB-231 [6] = assay: Induction of apoptosis in human MDA-MB-231 cells assessed as viable cells at 1 uM incubated for 24 hrs by AnnexinV-FITC and propidium iodide staining based flow cytometry (reference value: 90.962%); type: functional; settings: read-out: Activity
MDA-MB-231 [7] = assay: Induction of apoptosis in human MDA-MB-231 cells assessed as early apoptotic cells at 1 uM incubated for 24 hrs by AnnexinV-FITC and propidium iodide staining based flow cytometry (reference value: 4.4%); type: functional
MDA-MB-231 [8] = assay: Induction of apoptosis in human MDA-MB-231 cells assessed as late apoptotic cells at 1 uM incubated for 24 hrs by AnnexinV-FITC and propidium iodide staining based flow cytometry (reference value: 3.54%); type: functional
MDA-MB-231 [9] = assay: Induction of apoptosis in human MDA-MB-231 cells assessed as necrotic cells at 1 uM incubated for 24 hrs by AnnexinV-FITC and propidium iodide staining based flow cytometry (reference value: 1.084%); type: functional
MDA-MB-231 [10] = assay: Induction of apoptosis in human MDA-MB-231 cells assessed as viable cells at 10 uM incubated for 24 hrs by AnnexinV-FITC and propidium iodide staining based flow cytometry (reference value: 90.962%); type: functional; settings: read-out: Activity
MDA-MB-231 [11] = assay: Induction of apoptosis in human MDA-MB-231 cells assessed as early apoptotic cells at 10 uM incubated for 24 hrs by AnnexinV-FITC and propidium iodide staining based flow cytometry (reference value: 4.4%); type: functional
MDA-MB-231 [12] = assay: Induction of apoptosis in human MDA-MB-231 cells assessed as necrotic cells at 10 uM incubated for 24 hrs by AnnexinV-FITC and propidium iodide staining based flow cytometry (reference value: 1.084%); type: functional
[13] = target: T1, Dual specificity mitogen-activated protein kinase kinase; MEK1/2 (Homo sapiens); assay: Inhibition of MEK in human MDA-MB-231 cells assessed as reduction in MEK phosphorylation at 10 uM incubated for 2 hrs by Western blot analysis; type: cell-based
Outline: (§3)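 MDA-MB-231 in RPMI-1640 with 10% FBS. Dose series at 1, 3 and 10 µM for 2 h or 24 h; time course at 1 µM or 10 µM over several time points. RIPA lysates with protease/phosphatase inhibitors, equal protein on 4-20% SDS-PAGE, PVDF transfer, 5% milk block. Probed overnight at 4 °C for pMEK, MEK, pERK and ERK, then HRP secondary.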

[14] = target: T1, Dual specificity mitogen-activated protein kinase kinase; MEK1/2 (Homo sapiens); assay: Inhibition of MEK in human MDA-MB-231 cells assessed as reduction in ERK phosphorylation at 10 uM incubated for 2 hrs by Western blot analysis; type: cell-based; outline: as §3
[15] = target: T1, Dual specificity mitogen-activated protein kinase kinase; MEK1/2 (Homo sapiens); assay: Inhibition of MEK in human MDA-MB-231 cells assessed as reduction in MEK phosphorylation at 10 uM incubated for 4 hrs by Western blot analysis; type: cell-based; outline: as §3
[16] = target: T1, Dual specificity mitogen-activated protein kinase kinase; MEK1/2 (Homo sapiens); assay: Inhibition of MEK in human MDA-MB-231 cells assessed as reduction in ERK phosphorylation at 10 uM incubated for 4 hrs by Western blot analysis; type: cell-based; outline: as §3
[17] = target: T1, Dual specificity mitogen-activated protein kinase kinase; MEK1/2 (Homo sapiens); assay: Inhibition of MEK in human A549 cells assessed as reduction in MEK phosphorylation incubated for 2 hrs by Western blot analysis; type: cell-based; settings: dose 1-10 µM; outline: as §1
[18] = target: T1, Dual specificity mitogen-activated protein kinase kinase; MEK1/2 (Homo sapiens); assay: Inhibition of MEK in human A549 cells assessed as reduction in ERK phosphorylation incubated for 2 hrs by Western blot analysis; type: cell-based; settings: dose 1-10 µM; outline: as §1
[19] = target: T1, Dual specificity mitogen-activated protein kinase kinase; MEK1/2 (Homo sapiens); assay: Inhibition of MEK in human A549 cells assessed as reduction in MEK phosphorylation by Western blot analysis; type: cell-based; settings: TDE = time-dependent effect; outline: as §1
[20] = target: T1, Dual specificity mitogen-activated protein kinase kinase; MEK1/2 (Homo sapiens); assay: Inhibition of MEK in human A549 cells assessed as reduction in ERK phosphorylation by Western blot analysis; type: cell-based; settings: TDE = time-dependent effect; outline: as §1
[21] = target: T1, Dual specificity mitogen-activated protein kinase kinase; MEK1/2 (Homo sapiens); assay: Inhibition of MEK in human MDA-MB-231 cells assessed as reduction in MEK phosphorylation at 1 to 10 uM incubated for 24 hrs by Western blot analysis; type: cell-based; settings: dose 1-10 µM; outline: as §3
[22] = target: T1, Dual specificity mitogen-activated protein kinase kinase; MEK1/2 (Homo sapiens); assay: Inhibition of MEK in human MDA-MB-231 cells assessed as reduction in ERK phosphorylation at 1 to 10 uM incubated for 24 hrs by Western blot analysis; type: cell-based; settings: dose 1-10 µM; outline: as §3
[23] = Prodrug release in human HCT-116 cells assessed as increase in intracellular NO level at 100 uM measured after 2 hr by DAF-FM DA reagent based laser confocal scanning microscopy; settings: hct-116, 2 h

T1 sequence (P36507 whole entry, looked up): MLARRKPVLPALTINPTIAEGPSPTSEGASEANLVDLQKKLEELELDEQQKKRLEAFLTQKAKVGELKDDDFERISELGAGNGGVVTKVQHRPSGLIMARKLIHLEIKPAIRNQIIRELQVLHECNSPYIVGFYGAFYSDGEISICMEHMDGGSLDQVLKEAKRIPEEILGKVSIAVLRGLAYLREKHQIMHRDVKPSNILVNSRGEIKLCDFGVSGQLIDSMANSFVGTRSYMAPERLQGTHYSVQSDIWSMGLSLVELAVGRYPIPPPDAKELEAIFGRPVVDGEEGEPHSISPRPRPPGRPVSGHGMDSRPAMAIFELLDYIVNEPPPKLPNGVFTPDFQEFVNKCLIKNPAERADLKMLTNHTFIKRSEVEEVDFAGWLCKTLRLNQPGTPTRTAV
T1 sequence (Q02750 whole entry, looked up): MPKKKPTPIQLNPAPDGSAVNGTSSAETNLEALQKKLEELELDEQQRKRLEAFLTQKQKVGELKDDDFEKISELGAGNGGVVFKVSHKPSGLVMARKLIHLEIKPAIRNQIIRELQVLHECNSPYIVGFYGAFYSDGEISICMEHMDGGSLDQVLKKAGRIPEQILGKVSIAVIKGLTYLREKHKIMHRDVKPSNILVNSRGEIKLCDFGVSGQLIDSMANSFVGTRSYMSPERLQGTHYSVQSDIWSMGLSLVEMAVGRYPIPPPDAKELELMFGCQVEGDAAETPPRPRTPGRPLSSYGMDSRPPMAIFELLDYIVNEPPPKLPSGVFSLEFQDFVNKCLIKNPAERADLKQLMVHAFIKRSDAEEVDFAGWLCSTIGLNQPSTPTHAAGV

IC50 (MDA-MB-231 [3]): 93 nM
IC50 (HCT-116): 670 nM
IC50 (A549): 1100 nM
IC50 (HL-60): 530 nM
inhibition [4]: Active
inhibition [5]: Active
inhibition [13]: Active
inhibition [14]: Active
inhibition [15]: 100%
inhibition [16]: 100%
inhibition [17]: Dose-dependent effect
inhibition [18]: Dose-dependent effect
inhibition [19]: Tde
inhibition [20]: Tde
inhibition [21]: Active
inhibition [22]: Active
Drug metabolism [23]: Metabolite_Detected
Compound: CNS(=O)(=O)Nc1cccc(Cc2c(C)c3ccc(OCCOc4no[n+]([O-])c4S(=O)(=O)c4ccccc4)cc3oc2=O)c1F
Activity (MDA-MB-231 [1]): 5.11%
IC50 [2]: 330 nM
IC50 (Vero): 4340 nM
IC50 (L02): 2780 nM
viability at 1 µM (MDA-MB-231 [6]): 68%
Activity (MDA-MB-231 [7]): 20.2%
Activity (MDA-MB-231 [8]): 8.15%
Activity (MDA-MB-231 [9]): 3.613%
viability at 10 µM (MDA-MB-231 [10]): 57.2%
Activity (MDA-MB-231 [11]): 22.9%
Activity (MDA-MB-231 [12]): 14.737%
